Bioassay records deposited in PubChem BioAssay by Broad Institute.
A selection: hits, their analogues and other compounds. The true share with any hit is near 1.9%.
FN deposit inh: inhibitors of fibronectin matrix deposition, primary screen, AH1F cells, Alexa488-fibronectin fluorescence, plate reader | AID 743247, 2014 | 350,000 tested, 0.086% active | inhibition, % at 12.6 µM | AH1F fibroblasts, overnight;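 active means mean inhibition across replicates of 30% or more, regardless of how many single replicates reach that level; inconclusive means mean under 30% yet at least half of replicates reach 30%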;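 further: positive control wells lacked labelled fibronectin entirely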
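Assay system: AH1F fibroblasts / Quantity: 10000 cells per well / Medium: DMEM plus 2% serum, read in PBS / Reagent: labelled fibronectin 24 nM / Dosing: single dose, pinned / Times: 1 h cell attachment, overnight exposure to compound and label / Signal: fluorescence, ex 485 nm, em 525 nm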
PGC1a acetyl inh: inhibitors of PGC1a acetylation signal, primary screen, cell-based, U2OS, AlphaScreen, inhibitor mode; AlphaScreen anti-acetyl-lysine; with virally co-expressed GCN5 acetyltransferase; inhibition, % at 15.6 µM; 350,000 tested, 0.17% active; AID 651687, 2012;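 active means every replicate shows inhibition of at least 40%; inconclusive means mean inhibition at least 40% but some replicate below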;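 further: 0% = neutral control wells and 100% = positive control wells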
Cneo AK release: Cryptococcus neoformans cell lysis inducers, primary screen, AK release luminescence, single concentration; C. neoformans lysis, adenylate kinase release luminescence, 4 h; normalised: neutral wells 0, clomiphene wells 100; 360,000 tested, 0.2% active; lysis activity, % at 15 µM;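 active means mean lysis activity across replicates of at least 80%, whatever share of replicates individually reach that level; inactive means mean lysis activity below 80%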
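Assay system: log-phase C. neoformans yeast / Quantity: yeast cell density of 5 × 10^6 cells/mL / Medium: fresh YPD growth medium / Compound: single dose / Timing: static 4 h at 37 °C with compound, 1 h detection / Measured by: adenylate kinase release luminescence / Read-out: lysis from increased AK signal / Benchmarks: Clomiphene as positive lysis control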
Xi reactivation: activators of inactive X chromosome reactivation, primary screen, imaging, XiGFP fibroblasts, GFP high-content imaging, set 2 | XiGFP mouse fibroblasts, % GFP-positive cells imaging, 3 d; cells co-treated with 5-aza-dC sensitizer; scaled so ellipticine positive control = 100% | activation, % at 7.58 µM | 360,000 tested, 0.055% active;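 active means mean normalized replicate activation at least 10% and every replicate at or above 10%; inconclusive means only one of the two criteria met; inactive means mean below 10% and not all replicates reach 10%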;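 further: 0% = median of on-plate neutral control wells and 100% = ellipticine 6 µM median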
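Material: XiGFP fibroblasts, SV40-immortalized; Buffer or medium: DMEM containing 5-aza-dC; Compound dosing: single point; Times: 3 days compound exposure.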
CFTR F508del cor: F508del CFTR correction, initial screen, CFBE line, single point. activity (quench increase), % at 7.58 µM. CFBE cells, YFP halide quenching; stimulated with forskolin plus potentiator P3; % fluorescence drop versus neutral controls. 350,000 tested, 0.36% active. AID 720511, 2013;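 active means mean added fluorescence quench of at least 8% versus neutral control, with both replicates also reaching 8%; inconclusive means only one of the mean or replicate conditions met; inactive means mean below 8% and not both replicates reaching 8%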;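 further: cells transiently co-express mutant CFTR-F508del with the halide-sensitive YFP; corrector assay measuring rescue of mutant channel to the surface after 24 h compound exposure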
DENV2 CPE rescue: inhibitors of DENV2 cytopathic effect, primary screen, cell-based, plate reader, single concentration | 350,000 tested, 1.7% active | DENV2-infected cells, cytopathic effect rescue | CPE inhibition, % at 9.99 µM; in the data active means CPE inhibition above about 20%, passing the limit was not always enough; inconclusive means no clear call, values can overlap the other calls; tested in BHK-21 cells;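 further: 0% = median of neutral control wells and 100% = median of positive control wells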
* marks the source's active call; other numbers are inactive results; u = inconclusive; x = no result shown.

SMILES | FN deposit inh | PGC1a acetyl inh | Cneo AK release | Xi reactivation | CFTR F508del cor | DENV2 CPE rescue
Cc1cc2oc(=O)cc(-c3ccccc3)c2c(C)c1-c1ccc(O)cc1 | x | 7 | -4 | 0 | 9.2* | 10
CO[C@H]1CN(C)C(=O)c2ccc(NC(C)=O)cc2OC[C@H](C)N(Cc2nccs2)C[C@@H]1C | -1 | -5 | x | 0 | 5 | 3
CCCCN1C=C(C(=O)OCC)C(=O)CC1 | -1 | 6 | -2 | 0 | 1 | 10
CC(C)CN(CCCNC(=O)CN1C(=O)CSc2ccc(S(=O)(=O)N3CCOCC3)cc21)CC(C)C | 5 | x | x | 0 | 10* | 0
COc1ccc(-c2ccc([C@H]3[C@@H](CO)N4CCCCN(S(=O)(=O)c5cccs5)C[C@H]34)cc2)cc1 | x | -6 | 0 | 0 | 1 | 26*
COc1cccc(S(=O)(=O)N2CC[C@H]3[C@H](CO)Nc4ccc(Br)cc4[C@H]32)c1 | 17 | 6 | -13 | 0 | 1 | x
O=C(c1ccc(F)cc1)C(CN1CCOCC1)c1ccccc1 (configuration not stated) | x | 60* | -1 | x | -1 | -4
C[C@@H]1CN([C@@H](C)CO)C(=O)Cc2cc(NC(=O)Nc3cccc4ccccc34)ccc2O[C@H]1CN(C)C | x | 4 | 29 | 0 | 2 | 21*
CC(C)CN(C[C@@H]1N[C@@H](CO)[C@@H]1c1ccccc1)C(=O)CN(C)C | -9 | -4 | -9 | 0 | 2 | 40*
CCOc1ccc2[nH]cc(S(=O)(=O)c3ccc(C)cc3)c(=O)c2c1 | -6 | 4 | -2 | 0 | 4 | 60*
Cc1cc(C)c2nc(Cl)c(CN(Cc3ccco3)C(=O)Nc3ccccc3C)cc2c1 | x | 8 | -1 | x | 11* | 0
COc1ccc(C(=O)N2CCCCC2c2cc(C(=O)NCc3cccnc3)no2)cc1 (configuration not stated) | 3 | 0 | -1 | 0 | -3 | 33*
COc1ccc(S(=O)(=O)N2C[C@H](O)COC[C@H]3O[C@H](CC(=O)NCCCN(C)C)CC[C@@H]32)cc1 | -2 | -2 | -8 | 0 | -1 | 21*
COc1cc(/C=N/n2nnnc2N)ccc1OCc1c(C)no[n+]1[O-] | -7 | x | x | 0 | x | x
COc1ccc(OCC(=O)N/N=C/C=C/c2ccccc2)cc1 | -10 | -6 | -3 | 0 | 9.0* | 4
Cc1cccc(C)c1NC(=O)CN1CCN(C(=O)c2cc(C3CC3)nn2-c2ccccc2)CC1 | -10 | -15 | 0 | 0 | 2 | 81*
Cc1cc(C(=O)Nc2cccc3c2O[C@H](CN(C)C(=O)NC(C)C)[C@@H](C)CN([C@H](C)CO)C3=O)n(C)n1 | -6 | -3 | -5 | 0 | -3 | -3
CCC(=O)N[C@@H]1CC[C@H](CCn2cc(-c3cccc(OC)c3)nn2)O[C@H]1CO | x | -1 | 0 | 0 | -3 | 9
C[C@@H]1CN([C@H](C)CO)C(=O)Cc2cc(NC(=O)CCCCCC(=O)Nc3ccccc3N)ccc2O[C@H]1CN(C)Cc1ccc(C(F)(F)F)cc1 | -25 | 3 | 1 | -1 | 0 | 18
C[C@H]1CN([C@@H](C)CO)C(=O)Cc2cc(NC(=O)CCCCCC(=O)Nc3ccccc3N)ccc2O[C@@H]1CN(C)S(C)(=O)=O | x | 7 | 0 | 0 | 0 | -2
Cc1ccccc1-c1ccc([C@@H]2[C@@H](CO)N3CCCCN(C(=O)c4cccnc4)C[C@@H]23)cc1 | x | -1 | -2 | 0 | -3 | u
C/C=C/c1ccc([C@@H]2[C@@H](CO)N(C(C)=O)[C@@H]2CNC(=O)CC2CC2)cc1 | -12 | 0 | 5 | 0 | 1 | 86*
Cc1ccc(-c2nc(N3CCN(C)CC3)c3ccccc3n2)cc1 | 6 | -15 | -2 | 0 | 4 | 25*
C[C@@H]1CN([C@@H](C)CO)C(=O)Cc2cc(NC(=O)Nc3ccc(F)cc3)ccc2O[C@@H]1CN(C)C(=O)Nc1cccc2ccccc12 | x | -2 | 43 | 0 | 1 | 41*
C[C@@H]1CN([C@H](C)CO)C(=O)c2cc(NS(C)(=O)=O)ccc2O[C@@H](C)CCCCO[C@@H]1CN(C)S(=O)(=O)c1ccc(F)cc1 | x | 0 | 76 | 0 | -1 | 19
SMILES | FN deposit inh | PGC1a acetyl inh | Cneo AK release | Xi reactivation | CFTR F508del cor | DENV2 CPE rescue
O=C(C(Cc1ccccc1)n1cccc1)N1CCCCC1 (configuration not stated) | 2 | 2 | 3 | 0 | 10* | -5
COc1ccc(C(CCN2CCN(c3ccccc3)CC2)c2c(OC)cc(OC)c3c(-c4ccccc4)cc(=O)oc23)cc1 (configuration not stated) | 4 | -20 | 1 | 0 | 1 | 59*
CCN(C[C@H]1[C@H](c2ccccc2)[C@H](CO)N1C(C)=O)C(=O)NC(C)C | x | 1 | -1 | 0 | -3 | 27*
O=C(c1ccc(F)cc1)N1C[C@@H]2[C@H](c3ccccc31)[C@H](CO)N2C(=O)c1ccccc1 | 13 | 0 | -5 | 0 | -1 | 11
COc1ccc2c3c([nH]c2c1)[C@@H](CO)N(C(=O)Nc1ccc(F)cc1)CC31CCN(C(=O)Cc2ccccc2)CC1 | x | -1 | x | 0 | 1 | 7
CC(C)C[C@@H]1COc2cc(NCCO)ccc2S(=O)(=O)N1 | 9 | x | x | 0 | -4 | 59*
Cc1noc(C)c1NC(=O)N(C)C[C@@H]1OCCCC[C@H](C)Oc2ccc(NS(=O)(=O)c3ccc(Cl)cc3)cc2C(=O)N([C@@H](C)CO)C[C@@H]1C | -9 | 12 | 1 | 0 | 0 | u
Cc1cc(NC(=O)Nc2cccc(C(F)(F)F)c2)n(C)n1 | 4 | x | x | 0 | x | 4
C[C@@H]1CN([C@H](C)CO)S(=O)(=O)c2ccc(C#CC3CCCC3)cc2O[C@H]1CN(C)C | 3 | -52 | 2 | 0 | 1 | 61*
CCCNC(=O)C[C@H]1CC[C@H]2[C@H](COc3ccc(NC(=O)CCC)cc3C(=O)N2C)O1 | -5 | -3 | 0 | 0 | 2 | 3
C[C@H](CO)N1C[C@H](C)[C@@H](CN(C)Cc2ccc(Cl)c(Cl)c2)OCCCC[C@H](C)Oc2ccc(NS(=O)(=O)c3ccccc3)cc2C1=O | x | 8 | -1 | -1 | 3 | 1
C[C@@H]1CN([C@H](C)CO)S(=O)(=O)c2ccc(C3=CCCC3)cc2O[C@@H]1CN(C)S(=O)(=O)c1ccc(F)cc1 | x | -2 | -1 | 0 | -2 | 13
